# Active and inactive are the calls of the source. The calls are words filed in the database; no cut-off is given here.
# How the values were obtained:
# [1] = tested on: PC-3; assay: Anticancer activity against human PC3 cells assessed as inhibition of cell proliferation measured after 72 hrs by MTT assay; assay type: functional, cell-based; settings: PC-3, 72 h
# In short: (§1)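 Cells (A549, PC-3, HeLa, HUVEC) grown in DMEM with 10% FBS at 37 °C, 5% CO₂. Seeded at 5 × 10⁴ cells/well and allowed 24 h to attach, then exposed 72 h to a concentration series from DMSO stocks. MTT was added for 4 h and formazan dissolved in DMSO, read at 490 nm. Survival taken relative to untreated control. IC50 by Bliss method, three repeats.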
# [2] = tested on: HUVEC; assay: Cytotoxicity against HUVEC cells assessed as inhibition of cell proliferation measured after 72 hrs by MTT assay; assay type: cell-based; settings: Homo sapiens; in short: as §1
# [3] = tested on: A549; assay: Anticancer activity against human A549 cells assessed as inhibition of cell proliferation measured after 72 hrs by MTT assay; assay type: functional, cell-based; settings: A549, 72 h; in short: as §1
# [4] = tested on: HeLa; assay: Anticancer activity against human HeLa cells assessed as inhibition of cell proliferation measured after 72 hrs by MTT assay; assay type: functional, cell-based; in short: as §1
# [5] = tested on: HeLa; assay: Inhibition of IDO1 expression in hIFNgamma-stimulated human HeLa cells at 0.5 uM measured after 24 hrs by western blot assay; assay type: functional
# In short: (§2)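 HeLa cells were treated 24 h at 37 °C and lysed in buffer containing PMSF. Protein quantified by BCA, equal amounts separated by SDS-PAGE and transferred to nitrocellulose. Blocked in 5% milk, primary antibodies overnight at 4 °C, peroxidase secondary 2 h at 25 °C. Detection by chemiluminescence, β-actin as loading control.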
# [6] = Toxicity in BALB/c nude mouse transfected with human HeLa cells assessed as liver damage at 30 mg/kg/day, iv for 21 days by H&E staining based immunohistochemistry; assay type: organism-based; settings: in vivo, 504 h, time 21 day
# In short: (§3)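 HeLa xenografts were grown s.c. in male BALB/c nude mice, which received i.v. tail-vein doses once daily for 21 days in Tween 80/saline vehicle, with saline controls. After 3 weeks the mice were sacrificed. Organs from one mouse per group were fixed in 4% paraformaldehyde, paraffin-embedded and sectioned. Sections were dewaxed, stained with Harris hematoxylin and eosin-phloxine, and examined microscopically for histopathologic changes.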
# [7] = tested on: HeLa; assay: Induction of apoptosis in human HeLa cells assessed as early apoptotic cells at 0.5 uM measured after 24 hrs by Annexin-V-FITC and PI staining based flow cytometry (reference value: 2.58%); assay type: functional
# In short: (§4)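 HeLa cells were treated 24 h, washed twice in PBS and resuspended in binding buffer. Stained with annexin V-FITC and PI for 30 min in the dark at room temperature, then analysed by flow cytometry.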
# [8] = tested on: HeLa; assay: Induction of apoptosis in human HeLa cells assessed as upregulation of PARP protein expression at 0.5 uM measured after 24 hrs by western blot analysis; assay type: functional, cell-based; in short: as §2
# [9] = tested on: HeLa; assay: Induction of cell cycle arrest in human HeLa cells assessed as accumulation at G1 phase at 0.5 uM measured after 24 hrs by propidium iodide/RNAse staining based flow cytometry (reference value: 61.5%); assay type: functional
# [10] = tested on: HeLa; assay: Induction of apoptosis in human HeLa cells assessed as cell membrane integrity loss, chromatin condensation and apoptotic body formation by measuring strengthened orange fluorescence intensity at 0.5 uM measured after 24 hrs by AO/EB dual staining based fluorescence microscopy; assay type: functional
# [11] = Toxicity in BALB/c nude mouse transfected with human HeLa cells assessed as body weight changes at 30 mg/kg/day, iv for 21 days; assay type: organism-based; settings: in vivo, 504 h, time 21 day
# In short: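 Five-week-old male BALB/c nude mice (18-22 g) were inoculated s.c. in the right armpit with HeLa cells (1 × 10⁷ cells/0.1 mL/mouse). At a tumour volume of 120-150 mm³, mice were randomised, five per group. Dosing was i.v. via the tail vein once daily for 21 days, in Tween 80/physiological saline; controls got an equal volume of saline. Body weight was recorded every 2 days.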
# [12] = tested on: HeLa; assay: Induction of apoptosis in human HeLa cells assessed as upregulation of caspase-3 protein expression at 0.5 uM measured after 24 hrs by western blot analysis; assay type: functional, cell-based; in short: as §2
# [13] = tested on: HeLa; assay: Induction of apoptosis in human HeLa cells assessed as mitochondrial membrane potential dissipation by measuring increase in green fluorescence intensity at 0.5 uM incubated for 24 hrs by JC-1 staining based fluorescence microscopic analysis; assay type: functional, cell-based
# [14] = tested on: HeLa; assay: Induction of apoptosis in human HeLa cells assessed as mitochondrial membrane potential dissipation at 0.5 uM incubated for 24 hrs by JC-1 staining based flow cytometry (reference value: 6.6%); assay type: functional
# [15] = Toxicity in BALB/c nude mouse transfected with human HeLa cells assessed as lung damage at 30 mg/kg/day, iv for 21 days by H&E staining based immunohistochemistry; assay type: organism-based; settings: in vivo, 504 h, time 21 day; in short: as §3
# [16] = Toxicity in BALB/c nude mouse transfected with human HeLa cells assessed as heart damage at 30 mg/kg/day, iv for 21 days by H&E staining based immunohistochemistry; assay type: organism-based; settings: in vivo, 504 h, time 21 day; in short: as §3
# [17] = tested on: HeLa; assay: Antitumor activity against human HeLa cells xenografted in BALB/c mouse assessed as inhibition of tumor volume at 30 mg/kg/day, iv administered for 21 days by caliper analysis; assay type: functional; settings: 504 h, time 21 day
# In short: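 Male BALB/c nude mice, five weeks old, 18-22 g. Inoculated subcutaneously in the right armpit with 1 × 10⁷ HeLa cells/0.1 mL. At 120-150 mm³, randomized to four groups of five. Once-daily tail-vein injection for 21 days in Tween 80/physiological saline; controls received saline. Tumor volume measured every 2 days by caliper, V = AB²/2.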
# [18] = tested on: HeLa; assay: Induction of intracellular reactive oxygen species generation in human HeLa cells at 0.5 uM measured after 24 hrs by DCFH-DA staining based flow cytometry (reference value: 6.47%); assay type: functional
# [19] = Toxicity in BALB/c nude mouse transfected with human HeLa cells assessed as kidney damage at 30 mg/kg/day, iv for 21 days by H&E staining based immunohistochemistry; assay type: organism-based; settings: in vivo, 504 h, time 21 day; in short: as §3
# [20] = tested on: HeLa; assay: Induction of apoptosis in human HeLa cells assessed as down regulation of Bcl-2 protein expression at 0.5 uM measured after 24 hrs by western blot analysis; assay type: functional, cell-based; in short: as §2
# [21] = tested on: HeLa; assay: Induction of cell cycle arrest in human HeLa cells assessed as accumulation at S phase at 0.5 uM measured after 24 hrs by propidium iodide/RNAse staining based flow cytometry (reference value: 27.8%); assay type: functional
# [22] = tested on: HeLa; assay: Induction of apoptosis in human HeLa cells assessed as necrotic cells at 0.5 uM measured after 24 hrs by Annexin-V-FITC and PI staining based flow cytometry (reference value: 0.956%); assay type: functional; in short: as §4
# [23] = tested on: HeLa; assay: Induction of apoptosis in human HeLa cells assessed as late apoptotic cells at 0.5 uM measured after 24 hrs by Annexin-V-FITC and PI staining based flow cytometry (reference value: 0.199%); assay type: functional; in short: as §4
# [24] = tested on: HeLa; assay: Induction of cell cycle arrest in human HeLa cells assessed as accumulation at G2/M phase at 0.5 uM measured after 24 hrs by propidium iodide/RNAse staining based flow cytometry (reference value: 10.7%); assay type: functional
# [25] = tested on: HeLa; assay: Induction of apoptosis in human HeLa cells assessed as viable cells at 0.5 uM measured after 24 hrs by Annexin-V-FITC and PI staining based flow cytometry (reference value: 96.3%); assay type: functional; settings: read-out: Activity; in short: as §4
# [26] = tested on: HeLa; assay: Induction of apoptosis in human HeLa cells assessed as cell membrane integrity loss, chromatin condensation and apoptotic body formation by measuring reduction in green fluorescence intensity at 0.5 uM measured after 24 hrs by AO/EB dual staining based fluorescence microscopy; assay type: functional
# [27] = tested on: HeLa; assay: Induction of apoptosis in human HeLa cells assessed as upregulation of Bax protein expression at 0.5 uM measured after 24 hrs by western blot analysis; assay type: functional, cell-based; in short: as §2
# [28] = tested on: HeLa; assay: Inhibition of cell migration in human HeLa cells at 0.5 uM measured after 24 hrs by wound healing assay (reference value: 61%); assay type: functional
# In short: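 Confluent HeLa monolayers were scratched with a pipette tip and washed with ice-cold PBS. Incubated 24 h at 37 °C in DMEM/10% FBS containing compound. Wounds were photographed at 0 and 24 h and migration distance measured manually.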
# [29] = Toxicity in BALB/c nude mouse transfected with human HeLa cells assessed as spleen damage at 30 mg/kg/day, iv for 21 days by H&E staining based immunohistochemistry; assay type: organism-based; settings: in vivo, 504 h, time 21 day; in short: as §3
# [30] = tested on: HeLa; assay: Inhibition of IDO1 expression in hIFNgamma-stimulated human HeLa cells assessed as decrease in kynurenine production at 0.1 uM measured after 48 hrs by reverse-phase HPLC analysis; assay type: functional
# In short: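 HeLa cells were given fresh L-tryptophan-containing medium with hIFN-γ (25 ng/mL) plus compound for 48 h. Collected cells were treated with 20% trichloroacetic acid and centrifuged. Supernatant analysed by reversed-phase HPLC (ODS column, acetonitrile/water, 1.0 mL/min, […]).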
# [31] = Antitumor immunity against IFN-gamma stimulated human HeLa cells co-cultured with PHA-M-stimulated human PBMC cells assessed as induction of CD3+ T cell proliferation at 0.1 uM preincubated for 2 days measured after co-culturing with PBMC for 6 days by flow cytometry (reference value: 6 to 6.2%); assay type: functional; settings: time 8 day
smiles,measurement,setting,value
COc1ccc(/C=C/C(=O)c2cc(OC)c(OC)c(OC)c2)cc1OC(=O)c1cccc(Cn2cc(CCOC(=O)[C@H](N)Cc3cn(C)c4ccccc34)nn2)c1,IC50,[1],620 nM
same,IC50,[2],3730 nM
same,IC50,[3],710 nM
same,IC50,[4],480 nM
COc1ccc(/C=C\c2cc(OC)c(OC)c(OC)c2)cc1OC(=O)[C@H](N)Cc1cn(C)c2ccccc12,IC50,[1],720 nM
same,IC50,[2],2530 nM
same,inhibition,[5],Active
same,IC50,[3],680 nM
same,IC50,[4],430 nM
COc1ccc(/C=C\c2cc(OC)c(OC)c(OC)c2)cc1O [COMBRETASTATIN A4],Activity,[6],Non-Toxic
same,Activity,[7],25%
same,Activity,[8],Active
same,Activity,[9],4.65%
same,Activity,[10],Active
same,IC50,[1],400 nM
same,Activity,[11],Non-Toxic
same,IC50,[2],980 nM
same,Activity,[12],Active
same,inhibition,[5],inactive
same,Activity,[13],Active
same,Activity,[14],54.2%
same,Activity,[15],Non-Toxic
same,Activity,[16],Non-Toxic
same,inhibition in vivo at 30 mg/kg/day,[17],57.6%
same,IC50,[3],470 nM
same,Activity,[18],21.8%
same,Activity,[19],Non-Toxic
same,Activity,[20],Active
same,Activity,[21],28.77%
same,Activity,[22],1.44%
same,Activity,[23],10.3%
same,IC50,[4],210 nM
same,Activity,[24],66.57%
same,viability at 0.5 µM,[25],63.3%
same,Activity,[26],Active
same,Activity,[27],Active
same,inhibition at 0.5 µM,[28],79%
same,Activity,[29],Non-Toxic
Cn1cc(C[C@@H](N)C(=O)O)c2ccccc21 [INDOXIMOD],inhibition,[30],Active
same,IC50,[1],> 100000 nM
same,Activity,[31],17.8%
same,IC50,[2],> 100000 nM
same,inhibition,[5],Active
same,IC50,[3],> 100000 nM
same,IC50,[4],> 100000 nM
COc1ccc(/C=C\c2cc(OC)c(OC)c(OC)c2)cc1OCCCOC(=O)[C@H](N)Cc1cn(C)c2ccccc12,IC50,[1],580 nM
same,IC50,[2],3110 nM
same,inhibition,[5],Active
same,IC50,[3],530 nM
same,IC50,[4],330 nM
COc1ccc(/C=C\c2cc(OC)c(OC)c(OC)c2)cc1OC(=O)CCC(=O)n1cc(C2CC(=O)NC2=O)c2cc(F)ccc21 (stereo not given),IC50,[1],620 nM
same,IC50,[2],2270 nM
same,IC50,[3],450 nM
same,IC50,[4],270 nM
COc1ccc(/C=C/C(=O)c2cc(OC)c(OC)c(OC)c2)cc1O,IC50,[1],640 nM
same,IC50,[2],1240 nM
same,IC50,[3],550 nM
same,IC50,[4],350 nM
COc1ccc(/C=C/C(=O)c2cc(OC)c(OC)c(OC)c2)cc1OC(=O)c1cccc(Cn2cc(CCOC(=O)CCC(=O)n3cc(C4CC(=O)NC4=O)c4cc(F)ccc43)nn2)c1 (stereo not given),IC50,[1],1560 nM
same,IC50,[2],7190 nM
same,IC50,[3],970 nM
same,IC50,[4],490 nM
COc1ccc(/C=C\c2cc(OC)c(OC)c(OC)c2)cc1OC(=O)c1cccc(Cn2cc(CCOC(=O)CCC(=O)n3cc(C4CC(=O)NC4=O)c4cc(F)ccc43)nn2)c1 (stereo not given),IC50,[1],850 nM
same,IC50,[2],4490 nM
same,IC50,[3],950 nM
same,IC50,[4],390 nM
COc1ccc(/C=C/C(=O)c2cc(OC)c(OC)c(OC)c2)cc1OC(=O)CCC(=O)n1cc(C2CC(=O)NC2=O)c2cc(F)ccc21 (stereo not given),IC50,[1],1390 nM
same,IC50,[2],4760 nM
same,IC50,[3],1280 nM
same,IC50,[4],370 nM

# Source: ChEMBL document CHEMBL4680166, “Dual-functional conjugates improving cancer immunochemotherapy by inhibiting tubulin polymerization and indoleamine-2,3-dioxygenase” (Eur J Med Chem, 2020)
